From ChEMBL document CHEMBL1133863, “Dual neurokinin NK(1)/NK(2) antagonists: N-[(R,R)-(E)-1-arylmethyl-3-(2-oxo-azepan-3-yl)carbamoyl]allyl-N-methyl-3,5-bis(trifluoromethyl)benzamides and 3-[N'-3,5-bis(trifluoromethyl)benzoyl-N-arylmethyl-N'-methylhydrazino]-N-[(R)-2-oxo-azepan-3-yl]propionamides” (Bioorg Med Chem Lett, 2001)

molecular target: T1, Substance-K receptor (Homo sapiens, UniProt P21452); assay: In vitro binding affinity for Tachykinin receptor 2 of human-CHO cells using 125 I-NKA radioligand; format: cell-based
T1 sequence (P21452 whole entry): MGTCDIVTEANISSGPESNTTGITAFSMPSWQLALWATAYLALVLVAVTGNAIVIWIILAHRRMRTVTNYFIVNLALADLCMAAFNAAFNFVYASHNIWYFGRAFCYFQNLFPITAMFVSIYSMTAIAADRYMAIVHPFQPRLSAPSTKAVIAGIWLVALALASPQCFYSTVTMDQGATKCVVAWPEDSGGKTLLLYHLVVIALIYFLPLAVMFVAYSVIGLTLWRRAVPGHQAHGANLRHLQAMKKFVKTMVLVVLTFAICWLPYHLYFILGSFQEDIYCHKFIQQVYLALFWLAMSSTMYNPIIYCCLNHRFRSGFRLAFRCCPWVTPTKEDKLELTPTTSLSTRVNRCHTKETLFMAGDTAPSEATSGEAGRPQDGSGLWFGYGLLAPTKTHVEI
How it was run: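 Whole CHO cells stably expressing recombinant human NK2 receptor (3×10^5 per well) incubated 20 min at room temperature with 0.05 nM [125I]-NKA (2200 Ci/mmol) and a range of test concentrations in 20 mM HEPES pH 7.4 with 2 mM MnSO4 and 6 mM MgCl2. Nonspecific binding defined with 50 nM NKA. Rapid filtration, four ice-cold Tricine washes, scintillation counting; triplicate samples.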

IC50 [µM]	Structure (SMILES)
0.06	CN(C(=O)c1cc(C(F)(F)F)cc(C(F)(F)F)c1)[C@@H](/C=C/C(=O)N[C@@H]1CCCCNC1=O)Cc1ccc2ccccc2c1
0.055	CN(C(=O)c1cc(C(F)(F)F)cc(C(F)(F)F)c1)N(CCC(=O)N[C@@H]1CCCCNC1=O)Cc1ccc2ccccc2c1
0.017	CN(C(=O)c1cc(C(F)(F)F)cc(C(F)(F)F)c1)[C@@H](/C=C/C(=O)N[C@@H]1CCCCNC1=O)Cc1cc(Cl)c(Cl)s1
0.024	CN(C(=O)c1cc(C(F)(F)F)cc(C(F)(F)F)c1)[C@@H](/C=C/C(=O)N[C@@H]1CCCCNC1=O)Cc1cn(C)c2ccccc12
0.0055	CN(C(=O)c1cc(C(F)(F)F)cc(C(F)(F)F)c1)[C@@H](/C=C/C(=O)N[C@@H]1CCCCNC1=O)Cc1ccc(Cl)c(Cl)c1 [DNK333]

More lines, now with the values behind:

Structure (SMILES)	IC50 [µM]
CN(C(=O)c1cc(C(F)(F)F)cc(C(F)(F)F)c1)[C@@H](/C=C/C(=O)N[C@@H]1CCCCNC1=O)Cc1cc(Br)c(Br)s1	0.026
CN(C(=O)c1cc(C(F)(F)F)cc(C(F)(F)F)c1)[C@@H](/C=C/C(=O)NC1CCCCCC1)Cc1ccc(Cl)cc1	0.203
CN(C(=O)c1cc(C(F)(F)F)cc(C(F)(F)F)c1)N(CCC(=O)N[C@@H]1CCCCNC1=O)Cc1cc(Br)c(Br)s1	0.0195
CN(C(=O)c1cc(C(F)(F)F)cc(C(F)(F)F)c1)[C@@H](/C=C/C(=O)NC1(C(N)=O)CCCCC1)Cc1ccc(Cl)cc1	0.066
CN(C(=O)c1cc(C(F)(F)F)cc(C(F)(F)F)c1)N(CCC(=O)N[C@@H]1CCCCNC1=O)Cc1ccc(Cl)c(Cl)c1	0.0055
